Most compounds without a hit are left out; they make up all but 5.8% or so of the library.
T cruzi growth-1: T. cruzi proliferation inhibition. T. cruzi beta-gal in NIH3T3, GalScreen luminescence, 90 h. inhibition, % at 8.34 µM. AID 624255. 77,000 compounds, 5.9% hits;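 active = mean inhibition above about 93%, with at least 55% of replicates each passing it, limit read from the data, passing the limit was not always enough; inconclusive = only one of those two conditions holds; inactive = neither condition holds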
IDH1 R132H inh: blocks human IDH1 R132H reductase activity | 70,000 compounds, 0.18% hits | diaphorase/resazurin fluorescence, 60 min | AID 624101 | O75874 | inhibition, % at 10 µM; in the data active = inhibition above about 34%; inconclusive = no clear call, values can overlap the other calls; inactive = below about 11%;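 note: 0% = DMSO and 100% = no enzyme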
Pf Dd2 inh: P. falciparum Dd2 growth inhibition. SYBR Green, 72 h; stronger effect = lower value. 94,000 compounds, 2.3% hits. AID 1159554. activity change, % at 10 µM; in the data active = activity change below about -80%; inconclusive = no clear call, values can overlap the other calls
GASC1 inh: blocks human GASC-1 (KDM4C) demethylase activity; inhibition, % at 12.5 µM; AID 720574; Q9H3R0; 96,000 compounds, 0.15% hits; GST-KDM4C 2-372, H3K9me3 peptide, LANCE TR-FRET;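 active = mean replicate inhibition above about 25%, with at least 55% of replicates also reaching it, limit read from the data, passing the limit was not always enough; inconclusive = only one of those two conditions met; inactive = neither condition met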
Target sequence (Q9H3R0 2-372 limits assumed): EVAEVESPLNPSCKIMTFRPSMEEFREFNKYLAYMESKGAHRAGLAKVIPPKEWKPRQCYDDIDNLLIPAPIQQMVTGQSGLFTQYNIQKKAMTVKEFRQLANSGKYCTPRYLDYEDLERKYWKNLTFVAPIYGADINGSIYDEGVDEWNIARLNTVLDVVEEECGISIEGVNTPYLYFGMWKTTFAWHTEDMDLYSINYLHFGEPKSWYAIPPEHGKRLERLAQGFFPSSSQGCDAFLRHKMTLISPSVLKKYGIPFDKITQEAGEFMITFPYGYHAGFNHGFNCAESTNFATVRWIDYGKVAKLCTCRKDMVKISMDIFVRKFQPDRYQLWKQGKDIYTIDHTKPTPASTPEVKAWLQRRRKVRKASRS
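Assay system: GST-GASC-1 enzyme fragment 2-372 | Amount: 10 nM enzyme | Medium: HEPES buffer, pH 7.5, plus ascorbate | Reagent: H3K9me3 peptide substrate, Fe(II), 2-oxoglutarate | Doses: Single-point compound screen | Incubation: 30 min demethylation and 1 h detection at room temperature | Measured by: LANCE TR-FRET, excitation 340 nm, emissions 618 and 671 nm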
T cruzi growth-2: blocks T. cruzi growth in NIH3T3 host cells | shares compounds with T cruzi growth-1 | T. cruzi beta-gal in NIH3T3, GalScreen luminescence, 90 h | inhibition, % at 8.35 µM | 5,600 compounds, 72% hits;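 active = mean replicate inhibition above about 95% and at least 55% of replicates individually reaching it, limit read from the data; inconclusive = only one of the two criteria is met; inactive = neither criterion is met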
T cruzi growth-3: blocks T. cruzi growth in NIH3T3 host cells | shares compounds with T cruzi growth-1 | inhibition, % at 2.09 µM | T. cruzi beta-gal in NIH3T3, GalScreen luminescence, 90 h | 5,600 compounds, 21% hits;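 active = mean inhibition above about 95%, with at least 55% of replicates also reaching it, limit read from the data; inconclusive = meets just one of the two conditions; inactive = meets neither condition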;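 note: plate controls were neutral control median for no effect and positive control median for full effect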
3T3 cytotox: kills mouse NIH/3T3 fibroblasts; 5,600 compounds, 14% hits; shares compounds with T cruzi growth-1; AID 651742; NIH/3T3 viability, CellTiter-Glo ATP luminescence, 90 h; cytotoxicity (signal decrease), % at 8.35 µM;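 active = mean signal decrease across replicates above about 35% based on untreated-well scatter, with enough replicates individually passing, limit read from the data; inconclusive = no rule stated though some were filed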;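 note: 0% = median of neutral control wells and 100% = median of positive control wells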
NIH3T3 tox 2: cytotoxicity in mouse NIH/3T3 fibroblasts. inhibition, % at 24.9 µM. 5,600 compounds, 56% hits. AID 651744. shares compounds with T cruzi growth-1. NIH/3T3 viability, CellTiter-Glo ATP luminescence, 90 h;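 active = mean loss of cell viability signal at or above a set limit, and enough replicates individually reaching it; inconclusive = meets only the mean limit or only the replicate share; inactive = meets neither condition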;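 note: 0% = median of neutral control wells and 100% = median of positive control wells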
* hit, by the source's call; u = inconclusive; x = no result given; ! = not confirmed by another sample.

SMILES | T cruzi growth-1 | IDH1 R132H inh | Pf Dd2 inh | GASC1 inh | T cruzi growth-2 | T cruzi growth-3 | 3T3 cytotox | NIH3T3 tox 2
CN(C)CC(=O)N1CCCCN2[C@@H](CO)[C@@H](c3ccc(/C=C/c4ccccc4)cc3)[C@@H]2C1 | 102.3* | x | -77.7 | -0.4 | 98.8* | 113.3* | 120.1* | 104.2*
Cc1ccc(CN2C(=O)C(O)(CC(=O)c3c(C)coc3C)c3cc(Cl)ccc32)cc1 (stereo not given) | x | 0.3 | x | x | x | x | x | x
COc1ccc(-c2ccc([C@H]3[C@H]4CN(CC5CCOCC5)CCCCN4[C@H]3CO)cc2)cc1 | -1.6 | x | -21.9 | -0.3 | x | x | x | x
COc1ccc(NC(=O)Nc2ccc3c(c2)C(=O)N([C@H](C)CO)C[C@@H](C)[C@H](CN(C)Cc2ccc(Cl)c(Cl)c2)OCCCC[C@H](C)O3)cc1 | 121.1* | x | -61.8 | -1.9 | 92.9 | 106.5* | 9.3 | 17.3
C[C@@H]1CN([C@@H](C)CO)C(=O)c2c(c3ccccc3n2C)-c2ccccc2CO[C@@H]1CN(C)Cc1ccc(F)cc1 | x | x | -56.1 | 0.2 | x | x | x | x
Cc1ccccc1NC(=O)CSc1ncnc2c1sc1nc(N3CCOCC3)c3c(c12)CCCC3 | x | 0.4 | x | x | x | x | x | x
CC(=O)N(C)C[C@@H]1Oc2cc(C#Cc3ccccc3F)ccc2S(=O)(=O)N([C@H](C)CO)C[C@H]1C | 38.0 | -5.3 | -44.0 | -0.3 | x | x | x | x
C[C@@H]1CCCCO[C@H](CN(C)Cc2ccc3c(c2)OCO3)[C@@H](C)CN([C@H](C)CO)C(=O)c2cc(NC(=O)Nc3ccc4c(c3)OCO4)ccc2O1 | u | 0.5 | 10.1 | 1.5 | 110.0* | -15.8 | -14.3 | 2.7
C[C@H](CO)N1C[C@H](C)[C@H](CN(C)C(=O)Nc2cc(F)ccc2F)Oc2cc(C#CC3CC3)ccc2S1(=O)=O | 117.2* | x | -64.0 | -2.5 | 111.6* | 44.8 | 3.5 | 25.2
C[C@H]1CN([C@@H](C)CO)S(=O)(=O)c2ccc(-c3ccncc3)cc2O[C@H]1CN(C)C(=O)c1cccc(F)c1 | 105.5* | 1.2 | -43.7 | 6.6 | 102.0*! | 75.7 | 4.9 | 18.9
C[C@@H]1CN([C@H](C)CO)C(=O)Cc2cc(N(C)C)ccc2O[C@@H]1CN(C)Cc1ccc2c(c1)OCO2 | -17.4 | -0.5 | 30.1 | 0.9 | x | x | x | x
Cc1ccccc1-c1ccc([C@@H]2[C@@H](CO)N3CCCCN(S(=O)(=O)c4cn(C)cn4)C[C@H]23)cc1 | 88.5 | x | -37.0 | -0.7 | x | x | x | x
CCCC#Cc1ccc2c(c1)O[C@H](CN(C)Cc1ccncc1)[C@H](C)CN([C@H](C)CO)S2(=O)=O | 114.0* | 13.9 | -37.2 | -1.4 | 102.7* | 75.8 | 36.9* | u
CC(C)CC#Cc1ccc([C@H]2[C@@H](CO)N3CCCCN(C(=O)Nc4ccccc4)C[C@H]23)cc1 | 37.2 | x | -22.9 | -1.3 | x | x | x | x
CCn1c(SCC(=O)Nc2ccccc2F)nnc1-c1ccccc1 | x | -0.1 | x | x | x | x | x | x
C/C=C/c1ccc2c(c1)O[C@@H](CN(C)Cc1ccncc1)[C@H](C)CN([C@H](C)CO)S2(=O)=O | 102.4* | 43.1* | -55.4 | 17.0 | 98.8* | 103.6* | u | 69.0*
O=C(Nc1cccc(F)c1)N1CCCCN2[C@H](CO)[C@@H](c3ccc(C#Cc4cccnc4)cc3)[C@@H]2C1 | 105.4* | x | -27.8 | -1.7 | 109.2* | u | 15.2 | 81.4*
COc1cccc(-c2ccc3c(c2)[C@H]2[C@H](CCN2C(=O)CC2CC2)[C@H](CO)N3C)c1 | 9.1 | x | -9.1 | 2.1 | x | x | x | x
OC[C@@H]1[C@@H](c2ccc(C#CC3(O)CCCC3)cc2)[C@H]2CN(Cc3ccccc3F)CCCCN12 | 105.1* | x | -25.7 | -1.2 | 67.3 | 20.5 | 1.3 | 58.1*
CC=Cc1ccc2n(c1=O)C[C@@H]1[C@@H](CO)[C@H](C(=O)Nc3ccc(-c4ccccc4)cc3)[C@H]2N1C(=O)CC (mixture of isomers) | 134.6* | x | x | -2.5 | 102.6* | 12.6 | 24.0 | 48.0*
Cn1cnc(S(=O)(=O)N2CCCCN3[C@H](C2)[C@@H](c2ccc(C#CC4CCCC4)cc2)[C@@H]3CO)c1 | 76.5 | x | -34.2 | -0.2 | x | x | x | x
C[C@@H]1O[C@@H](O[C@H]2[C@H](O)[C@@H](O)[C@H](O[C@H]3[C@H](O[C@H]4CC[C@@]5(C)C(=CC[C@H]6C7C[C@@H]8O[C@]9(CC[C@@](C)(CO[C@@H]%10O[C@H](CO)[C@@H](O)[C@H](O)[C@H]%10O)O9)[C@H](C)C8[C@@]7(C)CCC65)C4)O[C@H](CO)[C@@H](O)[C@@H]3O)O[C@@H]2CO)[C@H](O)[C@H](O)[C@H]1O (stereo not given in full) | x | 0.0 | x | x | x | x | x | x

Screening data as filed in PubChem.
